# Assay results: the M2OR odorant receptor database
# Biological target: T1, OR10J5 (Homo sapiens) (UniProt Q8NHC4)
# T1 sequence (whole entry): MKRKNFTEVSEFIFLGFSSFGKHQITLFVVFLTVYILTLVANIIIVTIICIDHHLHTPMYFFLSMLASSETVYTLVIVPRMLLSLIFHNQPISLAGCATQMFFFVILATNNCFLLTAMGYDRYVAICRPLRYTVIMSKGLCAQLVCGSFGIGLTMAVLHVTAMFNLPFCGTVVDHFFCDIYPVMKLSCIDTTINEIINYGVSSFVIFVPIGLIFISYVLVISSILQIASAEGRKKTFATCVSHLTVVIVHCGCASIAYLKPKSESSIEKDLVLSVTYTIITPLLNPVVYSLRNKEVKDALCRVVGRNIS
# Settings: stereoisomer not certain
# How it was run: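 Each receptor–molecule pair is labelled responsive or non-responsive (inactive) according to whether the original authors judged the measured signal statistically different from baseline. The data were taken from the main text and supplementary material of published papers and checked for typos and inconsistencies. Assay methods differed by source, with transient luciferase assays in mammalian cell lines being common.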
# 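Also: active if original authors judged signal statistically different from baseline.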
compound,measurement,value
CC(=O)OCC=C(C)C,odorant receptor agonist call,inactive
